This is an account of results in article PMC4428392 (Anti-Cancer Agents in Medicinal Chemistry, 2014).

Common to all, as to assay type: cell-based, Human
The subject of one data set is HCT-116 cells. Put plainly: Cell cycle assay by flow cytometry. The conditions noted are these: for Sub-G1 (%) / G1 (%) / G2/M (%) / S (%): 24 h.
The test system of another data set is NCI-H460. In words: MTT cytotoxicity assay in normoxia and hypoxia, NCI-H460. The conditions noted are these: for IC50: Homo sapiens. An outline of the steps:
(§1)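 MCF-7 and HCT-116 were grown in DMEM; NCI-H460 in RPMI 1640 plus 10 mM HEPES; all media had 10% FBS, pyruvate and 1.5 g/L bicarbonate. Cells were seeded at 20000/well and grown 24 h at 20% O2, 5% CO2, 37 °C. Serial compound concentrations were then given for 24 h in normoxia, or for 6 h hypoxia (3% O2) followed by 18 h normoxia. MTT was read at 545 nm. IC50 came from linear regression of % inhibition versus log concentration, and HCR = IC50 normoxia/IC50 hypoxia.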
A general note: Formazan colour is commonly taken as a measure of viable cells.

The subject of a further data set is HCT-116. Put plainly: MTT cytotoxicity assay in normoxia and hypoxia, HCT-116. As to conditions: for HCR = hypoxic cytotoxicity ratio IC50 (aerobic)/IC50 (hypoxic): HCT-116; for IC50: Homo sapiens. An outline of the steps:
as §1

Data set [1] has as its system co-cultured HUVECs and fibroblasts. Put plainly: In vitro tube formation test. The conditions noted are these: 2 μM, 11 days. An outline of the steps: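 HUVECs were co-cultured with fibroblasts for 11 days in basal medium, solvent-control medium (0.2% DMSO), or solvent medium with test compound at 2 or 20 μM. Medium ± compound was renewed every 3 days, and suramin served as the kit positive control. HUVECs were stained with anti-CD31, and tube area, length, joints and paths were measured by image analyzer over 5 fields. Quadruplicate wells; mean ± SEM, n=4.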

Data set [2] concerns caspase 3/7 in HCT-116 cells. Put plainly: Caspase 3/7 activity. The conditions noted are these: 30 µM, 24 h. An outline of the steps:
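HCT-116 cells were exposed to test compound at 30 µM for 24 h in normoxia or hypoxia. Cells were harvested, washed in PBS, centrifuged (350 g, 5 min) and stained with a FAM-FLICA caspase-3/7 inhibitor kit. Active caspase 3/7 was measured by flow cytometry. Data are mean ± SEM, n=3, compared with solvent control by one-way ANOVA with Tukey post hoc test.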

[3] abbreviates: NCI-H460, 24 h, read-out: Cytotoxicity (IC50) NCI-H460 N.
The mark [4] stands for this setting: NCI-H460, read-out: Cytotoxicity (IC50) NCI-H460 H.
Setting [5] is: HCT-116, 24 h, read-out: Cytotoxicity (IC50) HCT-116 N.
The mark [6] stands for this setting: HCT-116, read-out: Cytotoxicity (IC50) HCT-116 H.
The mark [7] stands for this setting: HCT-116, read-out: Cytotoxicity (IC50), cell kill under hypoxia.

Values joined by “and” are separate entries in the source; they are usually repeats but may differ in a detail not shown here. Identical values can stand only once. Like-named read-outs stand apart in the source and are kept apart here.

On to “1,2,4-benzotriazine-1-oxide [Compound 1]”, for which the “effect on HCT-116 cell cycle (G2/M accumulation)” value in the data set with HCT-116 cells (data not shown) was “invalid”.

In the case of `NCCNc1n[n+]([O-])c2ccccc2[n+]1[O-]` [Compound 8a, N^1-(1,4-Dioxido-1,2,4-benzotriazine-3-yl)-1,2-ethanediamine], the IC50 worked out at 18.7 ± 2.7 µM with NCI-H460 (setting [3]); 10.1 ± 3.7 µM in the data set on NCI-H460 (setting [4]); 40.3 ± 14.6 µM with HCT-116 (setting [5]); 22.4 ± 9.7 µM with HCT-116 (setting [6]); 22.4 µM in the data set with HCT-116 (setting [7]). Moreover, the “HCR = hypoxic cytotoxicity ratio IC50 (aerobic)/IC50 (hypoxic)” value (shortened to “HCR = hypoxic cytotoxicity ratio IC50”) in the data set with HCT-116 is 1.8.

Turning to `NCCCNc1n[n+]([O-])c2ccccc2[n+]1[O-]` [Compound 8b, N^1-(1,4-Dioxido-1,2,4-benzotriazine-3-yl)-1,3-propanediamine], the IC50 with NCI-H460 (setting [3]) amounted to 95.6 ± 33.9 µM; in the data set with NCI-H460 (setting [4]), 79.5 ± 26.6 µM; with HCT-116 (setting [5]), 90.4 ± 3.5 µM; in the data set on HCT-116 (setting [6]), 54.8 ± 8 µM; in the data set on HCT-116 (setting [7]) it was 54.8 µM. Besides, the “HCR = hypoxic cytotoxicity ratio IC50” value with HCT-116 is 1.7.

Turning to `NCCCCCNc1n[n+]([O-])c2ccccc2[n+]1[O-]` [Compound 8d, N^1-(1,4-Dioxido-1,2,4-benzotriazine-3-yl)-1,5-pentanediamine], the IC50 came to 101 ± 38.9 µM in the data set with NCI-H460 (setting [3]); 83.4 ± 33.8 µM in the data set on NCI-H460 (setting [4]); 93.7 ± 20 µM in the data set with HCT-116 (setting [5]); 55.3 ± 7.5 µM in the data set with HCT-116 (setting [6]); 55.3 µM in the data set with HCT-116 (setting [7]). Besides, in the data set with HCT-116, the “HCR = hypoxic cytotoxicity ratio IC50” value came out at 1.7.

On to `NCCCCCCNc1n[n+]([O-])c2ccccc2[n+]1[O-]` [Compound 8e, N^1-(1,4-Dioxido-1,2,4-benzotriazin-3-yl)-1,6-hexanediamine], for which the IC50 is 104 ± 15.1 µM with NCI-H460 (setting [3]); 68.7 ± 15.1 µM with NCI-H460 (setting [4]); 91.2 ± 16.2 µM with HCT-116 (setting [5]); 62.9 ± 11 µM with HCT-116 (setting [6]); 62.1 µM with HCT-116 (setting [7]). Further, in the data set on HCT-116, the “HCR = hypoxic cytotoxicity ratio IC50” value came to 1.5.

As to `NCCCCCCCNc1n[n+]([O-])c2ccccc2[n+]1[O-]` [Compound 8f, N^1-(1,4-Dioxido-1,2,4-benzotriazine-3-yl)-1,7-heptanediamine], the IC50 with NCI-H460 (setting [3]) was 79.4 ± 22.6 µM; in the data set on NCI-H460 (setting [4]), 42.8 ± 8.3 µM; in the data set on HCT-116 (setting [5]), 78.3 ± 4.9 µM; in the data set with HCT-116 (setting [6]), 40.8 ± 4.3 µM; with HCT-116 (setting [7]), 40.8 µM. In the data set with HCT-116, the “HCR = hypoxic cytotoxicity ratio IC50” value worked out at 1.9.

Consider `NCCCCCCCCNc1n[n+]([O-])c2ccccc2[n+]1[O-]` [Compound 8g, N^1-(1,4-Dioxido-1,2,4-benzotriazine-3-yl)-1,8-octanediamine], for which the IC50 came out at 82.7 ± 20.4 µM with NCI-H460 (setting [3]); 45.8 ± 6.1 µM with NCI-H460 (setting [4]); 97 ± 8.7 µM with HCT-116 (setting [5]); 44.8 ± 6 µM in the data set on HCT-116 (setting [6]); 44.8 µM in the data set on HCT-116 (setting [7]). Moreover, the “reduction of areas, lengths, paths and joints of tube formation” value in data set [1] is given as 31-40%. For the same compound, in the data set with HCT-116, the “HCR = hypoxic cytotoxicity ratio IC50” value amounted to 2.2.

Turning to `[O-][n+]1nc(NCCCNc2n[n+]([O-])c3ccccc3[n+]2[O-])nc2ccccc21` [Compound 9b, 3-(3-(1-Oxido-1,2,4-benzotriazin-3-yl)aminopropylamino)-1,2,4-benzotriazine-1,4-dioxide], the IC50 worked out at 44.6 ± 4.3 µM in the data set on NCI-H460 (setting [3]), 21.4 ± 4.8 µM with NCI-H460 (setting [4]), 53.8 ± 4.7 µM with HCT-116 (setting [5]) and 28.7 ± 6.7 µM in the data set with HCT-116 (setting [6]). The “HCR = IC50 (aerobic)/IC50 (hypoxia)” value in the data set on NCI-H460 (NCI-H460) is recorded as 2.1. Moreover, the “level of active caspase 3/7” value in data set [2] (HCT-116, hypoxia, solvent control 7%) is ~23%. The “effect on level of active caspase 3/7” value in data set [2] (HCT-116, normoxia) is “no apparent effect”. Besides, the “reduction of areas, lengths, paths and joints of tube formation” value in data set [1] was 45-50%. The “Sub-G1 (%)” value is 4.3% in the data set with HCT-116 cells (HCT-116, hypoxia, 15 µM); 12.2% and 12.2±2.8% with HCT-116 cells (HCT-116, hypoxia, 30 µM); ~2.8% in the data set on HCT-116 cells (HCT-116, normoxia, 15 µM); 2.1% and 2.1±0.1% in the data set on HCT-116 cells (HCT-116, normoxia, 30 µM). For the same compound, the “G1 (%)” value was 28.1±1.2% with HCT-116 cells (HCT-116, hypoxia, 30 µM); 35.0% and 35.0±5.1% in the data set on HCT-116 cells (HCT-116, normoxia, 30 µM). The “G2/M (%)” value in the data set with HCT-116 cells (HCT-116, hypoxia, 30 µM) was 30.2±3.9%; in the data set on HCT-116 cells (HCT-116, normoxia, 30 µM), 48.0% and 48.0±1.9%. Moreover, the “S (%)” value in the data set on HCT-116 cells (HCT-116, hypoxia, 30 µM) is recorded as 29.3±4.7%; with HCT-116 cells (HCT-116, normoxia, 30 µM) it was 14.3±4.1%.

As for `[O-][n+]1nc(NCCCCNc2n[n+]([O-])c3ccccc3[n+]2[O-])nc2ccccc21` [Compound 9c, 3-(4-(1-Oxido-1,2,4-benzotriazin-1-ium-3-yl)aminobutylamino)-1,2,4-benzotriazine-1,4-dioxide], the IC50 in the data set with NCI-H460 (setting [3]), with NCI-H460 (setting [4]), in the data set with HCT-116 (setting [5]) and in the data set on HCT-116 (setting [6]) was > 30 µM each time.

In the case of `[O-][n+]1nc(NCCCCCNc2n[n+]([O-])c3ccccc3[n+]2[O-])nc2ccccc21` [Compound 9d, 3-(5-(1-Oxido-1,2,4-benzotriazin-1-ium-3-yl)aminopentylamino)-1,2,4-benzotriazine-1,4-dioxide], the IC50 with NCI-H460 (setting [3]), in the data set with NCI-H460 (setting [4]), in the data set with HCT-116 (setting [5]) and with HCT-116 (setting [6]) was > 30 µM in each case.

On to `[O-][n+]1nc(NCCCCCCNc2n[n+]([O-])c3ccccc3[n+]2[O-])nc2ccccc21` [Compound 9e, 3-(6-(1-Oxido-1,2,4-benzotriazin-1-ium-3-yl)aminohexylamino)-1,2,4-benzotriazine-1,4-dioxide], for which the IC50 in the data set on NCI-H460 (setting [3]), in the data set on NCI-H460 (setting [4]), in the data set on HCT-116 (setting [5]) and in the data set with HCT-116 (setting [6]) was > 30 µM each time.

As to `[O-][n+]1nc(NCCCCCCCNc2n[n+]([O-])c3ccccc3[n+]2[O-])nc2ccccc21` [Compound 9f, 3-(7-(1-Oxido-1,2,4-benzotriazin-1-ium-3-yl)aminoheptylamino)-1,2,4-benzotriazine-1,4-dioxide], the IC50 in the data set with NCI-H460 (setting [3]), in the data set with NCI-H460 (setting [4]), with HCT-116 (setting [5]) and with HCT-116 (setting [6]) was > 30 µM throughout.

Regarding `[O-][n+]1nc(NCCCCCCCCNc2n[n+]([O-])c3ccccc3[n+]2[O-])nc2ccccc21` [Compound 9g, 3-(8-(1-Oxido-1,2,4-benzotriazin-1-ium-3-yl)aminooctylamino)-1,2,4-benzotriazine-1,4-dioxide], the IC50 in the data set on NCI-H460 (setting [3]), in the data set with NCI-H460 (setting [4]), in the data set on HCT-116 (setting [5]) and in the data set on HCT-116 (setting [6]) was > 30 µM each time.

A word on the IC50: it is the point on the concentration scale where inhibition reaches its midpoint.
